The text below walks through data of ChEMBL document CHEMBL2321672, “Discovery of biphenylacetamide-derived inhibitors of BACE1 using de novo structure-based molecular design” (J Med Chem, 2013).

One series has as its system HEK293. The series is described as follows: Effect on sAPPalpha level in HEK293 cells coexpressing N-terminal […] APP at 100 uM after 24 hrs by Western blotting analysis. It is filed as functional, Homo sapiens. An outline of the steps:
(§1)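 HEK 293 cells over-expressing BACE1 were exposed to compound at 100 µM for 24 hours. Conditioned media were western blotted for sAPPα and sAPPβ, with sAPPβ detected by antibody 1A9. Levels were compared with control.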

Series [1] deals with T1, Beta-secretase 1 (Homo sapiens, UniProt P56817). The series is described as follows: Inhibition of BACE1 (unknown origin) expressed in HEK293 cells coexpressing N-terminal […] APP assessed as decrease in sAPPbeta level at 100 uM after 24 hrs by Western blotting analysis. It counts as cell-based. An outline of the steps:
as §1
For orientation: In western blotting, separated proteins are transferred to a membrane and probed.

Series [2] addresses T1, Beta-secretase 1. The series is described as follows: Inhibition of BACE1 (unknown origin) -mediated sAP-APP production expressed in HEK293 cells coexpressing N-terminal […] APP at 100 uM after 24 hrs by spectrophotometric analysis. It counts as cell-based. The procedure, abridged: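 HEK 293 cells stably expressing BACE1 plus wild-type human APP carrying an N-terminal alkaline phosphatase tag (AP-APP) were incubated with compound. Release of sAP-APP into conditioned media was quantified as alkaline phosphatase activity and expressed as percentage of the matched control.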

Series [3] can be described thus: Cytotoxicity against HEK293 cells assessed as cell viability at 100 uM after 24 hrs by MTT assay relative to control. It counts as cell-based. The following applies: human, read-out: Activity. An outline of the steps: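 MTT viability read-out on mammalian cells after 24-hour exposure to 100 µM compound; viable cells expressed as percentage remaining relative to control; mean ± SEM, n ≥ 3.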
(In general: Formazan colour is commonly taken as a measure of viable cells.)

The species entered for a further series is Homo sapiens. The experiment in a line: Selectivity ratio of IC50 for recombinant BACE2 (unknown origin) to IC50 of recombinant BACE1 (unknown origin).
For a further series, the target named is T2, Beta-secretase 2 (Homo sapiens, UniProt Q9Y5Z0).
T2 sequence (Q9Y5Z0 whole entry): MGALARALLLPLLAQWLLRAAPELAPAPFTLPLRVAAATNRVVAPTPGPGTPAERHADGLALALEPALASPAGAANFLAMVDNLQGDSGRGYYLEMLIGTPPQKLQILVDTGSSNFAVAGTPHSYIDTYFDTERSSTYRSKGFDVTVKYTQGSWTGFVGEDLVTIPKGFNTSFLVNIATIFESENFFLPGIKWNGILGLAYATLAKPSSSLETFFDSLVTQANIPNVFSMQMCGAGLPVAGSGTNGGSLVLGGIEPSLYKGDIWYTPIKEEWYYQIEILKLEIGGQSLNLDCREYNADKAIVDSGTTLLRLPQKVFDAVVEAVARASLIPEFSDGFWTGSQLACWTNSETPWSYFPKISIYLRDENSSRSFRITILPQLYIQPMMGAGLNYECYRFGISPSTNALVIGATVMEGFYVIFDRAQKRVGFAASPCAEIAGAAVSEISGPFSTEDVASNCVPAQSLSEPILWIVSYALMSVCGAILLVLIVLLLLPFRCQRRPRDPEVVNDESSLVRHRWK
The series is described as follows: Inhibition of recombinant BACE2 (unknown origin) using FAM-SEVNLDAEFK-TAMRA as substrate incubated for 30 mins prior to substrate addition by fluorimetric analysis.

Series [4] addresses T1, Beta-secretase 1. The experiment in a line: Inhibition of recombinant BACE1 (unknown origin) using FAM-SEVNLDAEFK-TAMRA as substrate incubated for 30 mins prior to substrate addition by fluorimetric analysis.
The target of series [5] is T1, Beta-secretase 1. The series is described as follows: Inhibition of recombinant BACE1 (unknown origin) using FAM-SEVNLDAEFK-TAMRA as substrate at 100 uM incubated for 30 mins prior to substrate addition by fluorimetric analysis relative to control.

Molecules are shown by their SMILES. Active and inactive are the calls of the source. The calls are words filed in the database; no cut-off is given here.

T1 sequence (P56817 whole entry): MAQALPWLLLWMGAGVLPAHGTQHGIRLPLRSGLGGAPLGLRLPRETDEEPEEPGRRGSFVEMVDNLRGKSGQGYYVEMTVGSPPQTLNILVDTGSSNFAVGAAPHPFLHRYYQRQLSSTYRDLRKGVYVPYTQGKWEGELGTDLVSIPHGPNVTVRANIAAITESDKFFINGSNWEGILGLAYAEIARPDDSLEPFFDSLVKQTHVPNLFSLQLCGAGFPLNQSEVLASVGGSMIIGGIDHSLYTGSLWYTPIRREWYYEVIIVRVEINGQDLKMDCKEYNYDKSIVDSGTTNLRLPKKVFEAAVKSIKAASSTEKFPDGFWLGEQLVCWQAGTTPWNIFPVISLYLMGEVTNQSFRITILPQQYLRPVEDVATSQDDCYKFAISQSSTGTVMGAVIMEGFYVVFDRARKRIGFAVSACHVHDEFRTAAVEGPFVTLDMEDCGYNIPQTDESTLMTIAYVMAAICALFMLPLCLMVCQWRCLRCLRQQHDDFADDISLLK

Broadly, the inhibition is the change of the read-out against control, counted positive when it falls. Usually IC50 stands for the concentration needed to halve the response being measured. In turn, `O=C(Cc1ccc(-c2ccccc2)cc1)NCc1ccc(CN2Cc3ccccc3C2)cc1` registered an Activity with HEK293 of 10%. The inhibition on Beta-secretase 1 [1] came out at 33%; at Beta-secretase 1 [2] it was 21.7%; on Beta-secretase 1 [5], 70.1%. In addition, the viability at 24 h, 100 µM in series [3] turned out to be 80%. For the same molecule, the Ratio IC50 in the series filed under Homo sapiens was found to be 2. The figures for the IC50 at Beta-secretase 2 and on Beta-secretase 1 [4] (read-out: IC50) were more than 1000 µM and 63.3 µM, respectively.

On to `NCc1ccc(CNC(=O)C(Cc2ccccc2)c2ccc(-c3ccccc3)cc2)cc1` (stereo unspecified), for which the viability at 24 h, 100 µM in series [3] stood at 15%. Also, the results for the IC50 on Beta-secretase 2 and at Beta-secretase 1 [4] (read-out: IC50) were 21 µM and 26.9 µM, respectively. Also, the inhibition on Beta-secretase 1 [5] was 102%.

In the case of `C[C@@H](C(=O)NCc1ccc(CN)cc1)c1ccc(-c2ccccc2)c(F)c1`, the viability at 24 h, 100 µM in series [3] came out at 18%. Besides, in the series filed under Homo sapiens, the Ratio IC50 came to 2. The results for the IC50 on Beta-secretase 2 and at Beta-secretase 1 [4] (read-out: IC50) were 194 µM and 85.7 µM, respectively. On Beta-secretase 1 [5], the inhibition stood at 55.5%.

Regarding `CC[N+](CC)(CC)Cc1ccc(CNC(=O)Cc2ccc(-c3ccccc3)cc2)cc1`, the viability at 24 h, 100 µM in series [3] turned out to be 40%. Moreover, at Beta-secretase 1 [4] (read-out: IC50), the IC50 was more than 100 µM. Further, the inhibition at Beta-secretase 1 [5] is 44.1%.

For `COc1ccc(CNC(=O)Cc2ccc(-c3ccccc3)cc2)cc1`, in series [3], the viability at 24 h, 100 µM was 82%. Further, the inhibition entry on Beta-secretase 1 [4] and on Beta-secretase 1 [5] was “inactive” throughout.

For `O=C(Cc1ccc(-c2c(F)c(F)c(F)c(F)c2F)cc1)NCc1ccccc1`, the viability at 24 h, 100 µM in series [3] worked out at 61%. Also, the IC50 entry at Beta-secretase 1 [4] is “Not Active”.

Take `NCc1ccc(CNC(=O)Cc2ccc(-c3cccc(C(F)(F)F)c3)cc2)cc1`: in series [3], the viability at 24 h, 100 µM was found to be 46%. Further, the Ratio IC50 in the series filed under Homo sapiens was found to be 2. Besides, the figures for the IC50 at Beta-secretase 2 and at Beta-secretase 1 [4] (read-out: IC50) were 319 µM and 58.9 µM, respectively. The inhibition at Beta-secretase 1 [5] turned out to be 60.7%.

With `CCN(CC)Cc1ccc(CNC(=O)Cc2ccc(-c3ccccc3)cc2)cc1`, the viability at 24 h, 100 µM in series [3] worked out at 38%. Moreover, at Beta-secretase 1 [4] (read-out: IC50), the IC50 was more than 100 µM. The inhibition at Beta-secretase 1 [5] worked out at 34.4%.

In the case of `NCc1ccc(CNC(=O)Cc2ccc(-c3ccc(O)cc3)cc2)cc1`, the IC50 on Beta-secretase 1 [4] (read-out: IC50) was more than 100 µM. The inhibition at Beta-secretase 1 [5] came to 41.3%.

In the case of `NCc1ccc(CNC(=O)Cc2ccc(-c3ccccc3)c(O)c2)cc1`, the viability at 24 h, 100 µM in series [3] was 50%. For the same molecule, the IC50 on Beta-secretase 1 [4] (read-out: IC50) was more than 100 µM. The inhibition at Beta-secretase 1 [5] came to 28.1%.

Take `O=C(Cc1ccc(-c2ccccc2)cc1)NCc1ccc(CN2CCCC2)cc1`: in series [3], the viability at 24 h, 100 µM came out at 24%. In addition, the IC50 on Beta-secretase 1 [4] (read-out: IC50) is more than 100 µM. For the same molecule, the inhibition at Beta-secretase 1 [5] is 24.4%.

As to `NCc1ccc(CNC(=O)Cc2ccc(-c3ccccc3)cc2O)cc1`, the viability at 24 h, 100 µM in series [3] was determined as 18%. Moreover, the half-inhibitory concentration (IC50) at Beta-secretase 1 [4] (read-out: IC50) is more than 100 µM. The inhibition at Beta-secretase 1 [5] turned out to be 42.5%.

As for `O=C(Cc1ccc(-c2ccccc2)cc1)NCc1ccccc1`, the viability at 24 h, 100 µM in series [3] was found to be 93%. On Beta-secretase 1 [4], the inhibition result is “inactive”. Moreover, at Beta-secretase 1 [5], the inhibition came out at 15.2%.

As to `O=C(Cc1ccc(-c2cccc(C(F)(F)F)c2)cc1)NCc1ccccc1`, in series [3], the viability at 24 h, 100 µM turned out to be 27%. Further, the IC50 entry at Beta-secretase 1 [4] is listed as “Not Active”.

For `NCc1ccc(CNC(=O)Cc2ccc(-c3ccccc3)cc2)cc1`, in series [3], the viability at 24 h, 100 µM is 42%. In the series listed under Homo sapiens, the Ratio IC50 was 2. The IC50 on Beta-secretase 2 is more than 1000 µM; at Beta-secretase 1 [4] (read-out: IC50) it was 323 µM. Moreover, on Beta-secretase 1 [5], the inhibition was 35.6%.

In the case of `O=C(Cc1ccc(-c2ccccc2)cc1)Nc1ccc(Br)cc1`, the inhibition result on Beta-secretase 1 [5] was “inactive”.

`O=C(Cc1ccc(-c2ccccc2)cc1)NCCc1c[nH]c2ccccc12`: on Beta-secretase 1 [5], the inhibition entry was “inactive”.

Regarding `CC(C(=O)NCc1ccc(CN)cc1)c1ccc(-c2ccccc2)c(F)c1` (stereo unspecified), the viability at 24 h, 100 µM in series [3] was 11%. Also, the Ratio IC50 in the series listed under Homo sapiens was found to be 2. For the same molecule, the IC50 on Beta-secretase 2 came to 207 µM; at Beta-secretase 1 [4] (read-out: IC50), 77.1 µM. Besides, the inhibition at Beta-secretase 1 [5] worked out at 51.7%.

As to `COc1ccc(NC(=O)Cc2ccc(-c3ccccc3)cc2)cc1`, the inhibition entry at Beta-secretase 1 [5] was “inactive”.

On to `NCc1ccc(CNC(=O)Cc2ccc(-c3c(F)c(F)c(F)c(F)c3F)cc2)cc1`, for which, in the series with HEK293 (Homo sapiens), the result was inactive. The inhibition result at Beta-secretase 1 [1] was “Active”. Further, the inhibition against Beta-secretase 1 [2] is 39.4%; on Beta-secretase 1 [5] it was 51.8%. For the same molecule, in series [3], the viability at 24 h, 100 µM turned out to be 68%. The Ratio IC50 in the series filed under Homo sapiens turned out to be 2. In addition, the figures for the concentration for half-maximal inhibition (IC50) at Beta-secretase 2 and on Beta-secretase 1 [4] (read-out: IC50) were 246 µM and 101 µM, respectively.

Regarding `O=C(Cc1ccc(-c2cc(C(F)(F)F)cc(C(F)(F)F)c2)cc1)NCc1ccccc1`, the viability at 24 h, 100 µM in series [3] is 76%. Moreover, the IC50 result at Beta-secretase 1 [4] was “Not Active”.

As for `CC(C)C(C(=O)NCc1ccc(CN)cc1)c1ccc(-c2ccccc2)cc1` (stereo unspecified), the viability at 24 h, 100 µM in series [3] was determined as 50%. In the series filed under Homo sapiens, the Ratio IC50 was found to be 2. The IC50 was found to be 100 µM at Beta-secretase 2 and 33.5 µM at Beta-secretase 1 [4] (read-out: IC50). Moreover, on Beta-secretase 1 [5], the inhibition was determined as 66.1%.

Turning to `NCc1ccc(CNC(=O)Cc2ccc(-c3cc(C(F)(F)F)cc(C(F)(F)F)c3)cc2)cc1`, the viability at 24 h, 100 µM in series [3] was found to be 8%. Further, the IC50 on Beta-secretase 2 is 33.2 µM; on Beta-secretase 1 [4] (read-out: IC50), 63.9 µM. On Beta-secretase 1 [5], the inhibition worked out at 80.6%.
